Where a SMILES comes first, the peptide text is derived from it. Bridges are numbered along the chain shown (N, C = ends). The star is where a group is joined. 5FAM = O=C1OC2(c3ccc(O)cc3Oc3cc(O)ccc32)c2ccc(C(=O)*)cc21
What was measured:
[1] = In vitro skin penetration across excised pig skin; format: in vitro ADME, Berkshire pig; settings: FAM-peptide conjugate vs free FAM, donor 50 μmol/L
Method in brief: (§1)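 Valia-Chien diffusion cells at 37 ± 0.5 °C, stirred at 250 rpm, with excised rat back skin or Berkshire pig skin. Donor held 50 μmol/L N-terminally FAM-labelled peptide or free FAM in 0.9% NaCl with 0.5% (v/v) DMSO. Receiver sampled at 0–5 h and replaced with fresh saline; fluorescence read at 492 nm. Cumulative amount and Papp derived; at least 4 replicates.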

[2] = In vitro skin penetration across excised rat skin; format: in vitro ADME, SD rats; settings: for skin permeability compared to the other CPPs: FAM-CPP conjugates, excised rat back skin, P < 0.01
Method in brief: as §1

B16F10 cells = assay: Calcein-AM/PI double staining of B16F10 cells; format: cell-based; settings: 15 μmol/L, 48 h, vs control group
Method in brief: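 B16F10 cells exposed 48 h to 15 μmol/L agents, then stained with a Calcein-AM/PI double staining kit (calcein marks live cells green, PI marks dead cells red). Imaged by inverted fluorescence microscopy.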

[3] = system: human keratinocyte cells (HeKa cells); assay: HeKa cell viability; format: cell-based; settings: 50 μmol/L FAM-CPP conjugate, exposure 72 h, CCK-8, n = 3
Method in brief: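 HeKa cells exposed to 50 μmol/L FAM or FAM–peptide conjugate for 48 and 72 h. Viability read with CCK-8; n = 3.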

## CC[C@H](C)[C@H](NC(=O)[C@H](CCC(N)=O)NC(=O)[C@H](CCCNC(=N)N)NC(=O)c1ccc2c(c1)C(=O)OC21c2ccc(O)cc2Oc2cc(O)ccc21)C(=O)N[C@@H](CCCCN)C(=O)N[C@@H](Cc1c[nH]c2ccccc12)C(=O)N[C@@H](Cc1c[nH]c2ccccc12)C(=O)N[C@@H](Cc1ccccc1)C(=O)N[C@@H](Cc1c[nH]c2ccccc12)C(=O)N[C@@H](Cc1c[nH]c2ccccc12)C(=O)N[C@@H](CCCNC(=N)N)C(=O)N[C@@H](CCCNC(=N)N)C(=O)N[C@@H](CCSC)C(=O)N[C@@H](CCCCN)C(=O)N[C@@H](Cc1c[nH]c2ccccc12)C(=O)N[C@@H](CCCCN)C(=O)N[C@@H](CCCCN)C(=O)O [FAM-589WP] (5FAM-RQIKWWFWWRRMKWKK-OH)
[1]
  increase in Papp compared to free FAM, pig skin: 60 fold
[2]; FAM-peptide conjugate vs free FAM, excised rat skin, donor 50 μmol/L
  increase in Papp compared to free FAM, rat skin: 72 fold

## O=c1[nH]c(=O)n([C@H]2C[C@H](O)[C@@H](CO)O2)cc1F [FUdR, 5-fluoro-2ʹ-deoxyuridine]
B16F10 cells
  live cell density / dead cells by Calcein-PI staining: notable decrease in live cell density

## CC[C@H](C)[C@H](NC(=O)[C@H](CCCCN)NC(=O)[C@@H](NC(=O)[C@H](CCC(N)=O)NC(=O)[C@H](CCCNC(=N)N)NC(=O)c1ccc2c(c1)C(=O)OC21c2ccc(O)cc2Oc2cc(O)ccc21)[C@@H](C)CC)C(=O)N[C@@H](Cc1c[nH]c2ccccc12)C(=O)N[C@@H](Cc1ccccc1)C(=O)N[C@@H](CCC(N)=O)C(=O)N[C@@H](CC(N)=O)C(=O)N[C@@H](CCCNC(=N)N)C(=O)N[C@@H](CCCNC(=N)N)C(=O)N[C@@H](CCSC)C(=O)N[C@@H](CCCCN)C(=O)N[C@@H](Cc1c[nH]c2ccccc12)C(=O)N[C@@H](CCCCN)C(=O)N[C@@H](CCCCN)C(=O)O [Penetratin]
[2]; donor 50 μmol/L
  skin permeability compared to the other CPPs: significantly higher than the other CPPs
[3]
  cytotoxicity to HeKa cells: did not display cytotoxicity

## C[C@H](NC(=O)c1ccc2c(c1)C(=O)OC21c2ccc(O)cc2Oc2cc(O)ccc21)C(=O)N[C@H]1CSSC[C@@H](C(=O)NCC(=O)O)NC(=O)[C@H](CCC(N)=O)NC(=O)[C@H](Cc2c[nH]cn2)NC(=O)[C@H](CCC(N)=O)NC(=O)[C@H]([C@@H](C)O)NC(=O)[C@H](CO)NC(=O)CNC(=O)[C@H]([C@@H](C)O)NC1=O [SPACE] (5FAM-ACTGSTQHQCG-OH; disulfide 2-10)
[2]; FAM conjugates, excised rat skin
  permeability relative to the optimized peptide 589WP: about one-third the permeability of the optimized peptide 589WP
[2]; FAM conjugates, excised rat skin (Fig. 1)
  permeability relative to wild-type penetratin: about half the permeability of wild-type penetratin

## CC[C@H](C)[C@H](NC(=O)[C@H](CCCCN)NC(=O)[C@H](CCCCN)NC(=O)[C@H](C)NC(=O)[C@H](CC(C)C)NC(=O)[C@H](C)NC(=O)[C@H](C)NC(=O)[C@H](CC(C)C)NC(=O)[C@H](C)NC(=O)[C@H](CCCCN)NC(=O)[C@H](CC(C)C)NC(=O)[C@H](CC(N)=O)NC(=O)[C@@H](NC(=O)[C@H](CCCCN)NC(=O)CNC(=O)[C@H](CC(C)C)NC(=O)[C@H](CC(C)C)NC(=O)[C@H](Cc1ccc(O)cc1)NC(=O)CNC(=O)[C@H](C)NC(=O)[C@H](CO)NC(=O)[C@H](CC(N)=O)NC(=O)[C@H](CC(C)C)NC(=O)[C@@H](NC(=O)[C@H](Cc1c[nH]c2ccccc12)NC(=O)CNC(=O)c1ccc2c(c1)C(=O)OC21c2ccc(O)cc2Oc2cc(O)ccc21)[C@@H](C)O)[C@@H](C)CC)C(=O)N[C@@H](CC(C)C)C(=O)O [Transportan]
[2]; donor 50 μmol/L
  skin permeability compared to the other CPPs: significantly higher than the other CPPs
